Results taken from ChEMBL document CHEMBL1122302, “2-Benzazepines. 2. Thiazolo[5,4-d][2]benzazepines” (J Med Chem, 1983).

Legend:
[1] = Prevention of metrazole induced convulsions in the antimetrazole test.; assay type: functional; conditions: Mus musculus
Method in brief: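 Test compound given as a suspension in 5% acacia to three male CF-1 animals per dose level; metrazole 70 mg/kg iv 1 h later.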

[2] = biological target: GABA-A receptor; anion channel; experiment: In vitro displacement of [3H]diazepam from GABA-A benzodiazepine receptor; assay type: protein-complex assay

Q: For `CN1C(=O)CN=C(c2ccccc2)c2cc(Cl)ccc21` [DIAZEPAM], which ED50 [1] is on record?
A: Its ED50 is 1 mg/kg.

Q: Which IC50 [2] does the source give for `Nc1nc2c(s1)CN=C(c1ccccc1)c1cc(Cl)ccc1-2` here?
A: Its IC50 is 10.5 nM.

Q: And the ED50 [1]?
A: Its ED50 is 7.4 mg/kg.

Q: For `Cc1nc2c(s1)CN=C(c1ccccc1Cl)c1cc(Cl)ccc1-2`, which IC50 [2] is on record?
A: Its IC50 is 4.1 nM.

Q: What about the ED50 [1] of the same compound?
A: The ED50 was 50 mg/kg.

Q: Which IC50 [2] does the source give for `Nc1nc2c(s1)CN=C(c1ccccc1F)c1cc(Cl)ccc1-2` here?
A: Its IC50 is 2.8 nM.

Q: What about the ED50 [1] of the same compound?
A: Its ED50 is 7.7 mg/kg.

Q: For `Cc1nc2c(s1)CN=C(c1ccccc1F)c1cc(Cl)ccc1-2`, which IC50 [2] is on record?
A: Its IC50 is 7.8 nM.

Q: And the ED50 [1]?
A: Its ED50 is 30 mg/kg.

Q: With `Cc1nc2c(s1)CN=C(c1ccccc1)c1cc(Cl)ccc1-2` as the compound, how does the IC50 [2] read?
A: The IC50 was 32 nM.

Q: What about the ED50 [1] of the same compound?
A: Its ED50 is 63 mg/kg.

Q: With `Nc1nc2c(s1)CN=C(c1ccccc1Cl)c1cc(Cl)ccc1-2` as the compound, how does the IC50 [2] read?
A: The IC50 was 1.6 nM.

Q: What about the ED50 [1] of the same compound?
A: Its ED50 is 9.3 mg/kg.
